Measured values as given in ChEMBL document CHEMBL4765327, “Design and synthesis of thiourea-based derivatives as Mycobacterium tuberculosis growth and enoyl acyl carrier protein reductase (InhA) inhibitors” (Eur J Med Chem, 2020).

Key:
[1] = tested on: Mycobacterium tuberculosis; assay: Antimycobacterial activity against Mycobacterium tuberculosis H37Rv assessed as inhibition of microbial growth incubated for 1 week by alamar blue based assay; type: functional; conditions: 168 h, time 1 weeks
How it was run: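 M. tuberculosis H37Rv by Microplate Alamar Blue Assay; MIC reported in μg/mL, with isoniazid, rifampicin and ethambutol run as standard drugs.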

[2] = tested on: Mycobacterium tuberculosis; assay: Antimycobacterial activity against Mycobacterium tuberculosis H37Rv assessed as reduction in colony forming unit at 1 to 10 ug/ml incubated for 7 days in nutrient starvation medium by alamar blue based serial dilution method; type: functional; conditions: dose 1-10 µg/ml; time 7 day
How it was run: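 Culture starved in PBS at 37 °C for six weeks, then exposed to compounds, isoniazid or rifampicin at 10 μg/ml for seven days; persisters counted by MPN assay.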

[3] = tested on: Mycobacterium tuberculosis; assay: Antimycobacterial activity against Mycobacterium tuberculosis H37Rv infected in mouse primary macrophage cells assessed as reduction in colony forming unit at 10 uM incubated for 48 hrs followed by macrophage lysis and measured after 3 weeks by alamar blue based serial dilution method; type: functional; conditions: time 23 day
How it was run: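 Macrophages infected with M. tuberculosis, then exposed to compounds at 10 μM final for two days; bacteria suspended in 7H9 broth, serially diluted, plates incubated at 37 °C and growth read after three weeks.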

[4] = Cytotoxicity against mouse RAW264.7 cells assessed as reduction in cell viability at 50 ug/ml incubated for 72 to 96 hrs by MTT assay; type: cell-based; conditions: at 50 µg/mL, time 72-96 hrs, read-out: INH
[5] = target: T1, Enoyl-[acyl-carrier-protein] reductase [NADH] (Mycobacterium tuberculosis, UniProt P9WGR1); assay: Inhibition of recombinant Mycobacterium tuberculosis His6-tagged InHA expressed in Escherichia coli BL21 using trans-2-dodecenoyl-Coenzyme A as substrate
T1 sequence (P9WGR1 whole entry): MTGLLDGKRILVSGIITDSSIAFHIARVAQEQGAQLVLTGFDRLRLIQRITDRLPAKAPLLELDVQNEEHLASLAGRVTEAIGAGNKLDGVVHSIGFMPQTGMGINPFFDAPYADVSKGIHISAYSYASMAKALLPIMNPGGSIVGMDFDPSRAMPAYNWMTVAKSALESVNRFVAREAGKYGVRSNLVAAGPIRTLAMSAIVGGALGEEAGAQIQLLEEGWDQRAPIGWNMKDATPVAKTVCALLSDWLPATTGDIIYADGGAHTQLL
How it was run: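 M. tuberculosis InhA screened at 50 μM, and compounds above 70% inhibition also at 5 μM; triclosan positive control; triplicate assays; IC50 from 4-parameter curve fit using at least seven points.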

| SMILES | MIC [1] | fold change (FC) [2] | fold change (FC) [3] | cytotoxicity at 50 ug/ml [4] | IC50 [5] |
| --- | --- | --- | --- | --- | --- |
| COc1ccc(NC(=S)Nc2ncccc2C)cc1 | 45.8 µM |  |  |  |  |
| NNC(=O)c1ccncc1 [ISONIAZID] | 0.36 µM | 1.4 | 2.5 |  |  |
| Cc1cccnc1NC(=S)Nc1ccc(Cl)cc1Cl | 2.5 µM | 2.3 | 1.4 | 34% |  |
| S=C(NCc1ccccc1Cl)Nc1ccccc1 | > 90.2 µM |  |  |  |  |
| Cc1cccnc1NC(=S)Nc1ccc(Br)cc1 | 2.42 µM |  |  | 30.8% |  |
| S=C(NCc1ccccc1Br)Nc1ccccc1 | > 77.9 µM |  |  |  |  |
| Cc1ccc(NC(=S)Nc2ncccc2C)cc1 | 97.3 µM |  |  |  |  |
| Cc1cccnc1NC(=S)Nc1ccc(I)cc1 | 2.11 µM | 2 |  | 31.2% |  |
| O=[N+]([O-])c1ccc(NC(=S)NCc2ccccc2Br)cc1 | 4.26 µM |  |  | 24.9% | 15.6 µM |
| CO[C@H]1/C=C/O[C@@]2(C)Oc3c(C)c(O)c4c(O)c(c(/C=N/N5CCN(C)CC5)c(O)c4c3C2=O)NC(=O)/C(C)=C\C=C\[C@H](C)[C@H](O)[C@@H](C)[C@@H](O)[C@@H](C)[C@H](OC(C)=O)[C@@H]1C [RIFAMPIN] | 0.12 µM | 1.6 |  |  |  |
| Cc1cccnc1NC(=S)Nc1ccccc1C(F)(F)F | > 80.4 µM |  |  |  |  |
| O=C(NCc1ccccc1Cl)Nc1ccccc1 | > 95.8 µM |  |  |  |  |
| Cc1cccnc1NC(=S)Nc1ccccc1 | > 103 µM |  |  |  |  |
| Cc1cccnc1NC(=S)Nc1cc(C(F)(F)F)cc(C(F)(F)F)c1 | > 66 µM |  |  |  |  |
| O=C(NCc1ccccc1Br)Nc1ccccc1 | > 82 µM |  |  |  |  |
| O=[N+]([O-])c1ccc(NC(=S)NCc2ccccc2Cl)cc1 | 2.42 µM | 2.6 | 1.8 | 29.9% | 17.7 µM |
| CC[C@@H](CO)NCCN[C@@H](CC)CO [ETHAMBUTOL] | 7.6 µM |  |  |  |  |
| Cc1cccnc1NC(=S)Nc1ccc2ccccc2c1 | > 85.3 µM |  |  |  |  |
| Cc1cccnc1NC(=S)Nc1ccc(F)cc1 | 47.9 µM |  |  |  |  |
